Experimental data taken from ChEMBL document CHEMBL3877264, “Quinolidene-rhodanine conjugates: Facile synthesis and biological evaluation” (Eur J Med Chem, 2017).
Values after ≈ are worked out from the molar mass of the structure shown.

Columns and labels:
[1] = test system: Mycobacterium tuberculosis; assay: Growth inhibition of Mycobacterium tuberculosis H37Ra ATCC 25177 at active stage measured after 8 days by XTT dye based two fold dilution method; format: functional; conditions: H37Ra ATCC 25177, 192 h
How it was run: (§1)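 MTB H37Ra was grown in Dubos medium, then exposed in Mycobacterium pheli minimal medium (pH 6.6) to compounds dissolved in DMSO. The assay ended on day 8 (active) or day 12 (dormant). Viable cells were measured by XTT reduction menadione assay at 470 nm, blank-corrected, relative to vehicle control. Triplicates were expressed as mean ± SD. MIC came from dose-response curves.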

[2] = Selectivity index, ratio of GI50 for HUVEC to MIC for Mycobacterium bovis BCG ATCC 35743 at dormant stage; conditions: pooled result: one value given for 6 cell lines, strains, targets or settings
How it was run: (§2)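 SI is the cell-line GI50 divided by the dormant-stage mycobacterial MIC. […] THP-1 macrophages were PMA-differentiated for 24 h.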

[3] = test system: Mycobacterium tuberculosis; assay: Growth inhibition of Mycobacterium bovis BCG ATCC 35743 at active stage measured after 8 days by nitrate reductase dye based two fold dilution method; format: functional; conditions: BCG str. ATCC 35743, 192 h
How it was run: (§3)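 M. bovis BCG was grown in Dubos medium and assayed in Mycobacterium pheli minimal medium (pH 6.6), with compounds from DMSO stocks. Incubation lasted 8 days for active and 12 days for dormant cultures. Viability was read by nitrate reductase at 540 nm against cell-free blanks, with vehicle set as 100% growth. Primary screen was at 30, 10 and 3 µg/ml, in triplicate, mean ± SD. MIC was taken from dose-response curves.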

[4] = Selectivity index, ratio of GI50 for human PANC1 cells to MIC for Mycobacterium tuberculosis H37Ra ATCC 25177 at dormant stage; format: toxicity, cell-based, PANC-1; conditions: read-out: Selectivity Index; how it was run: as §2
[5] = Selectivity index, ratio of GI50 for […]-differentiated human THP1 cells to MIC for Mycobacterium tuberculosis H37Ra ATCC 25177 at dormant stage; format: toxicity, cell-based, THP-1; conditions: read-out: Selectivity Index; how it was run: as §2
[6] = Selectivity index, ratio of GI50 for human HeLa cells to MIC for Mycobacterium tuberculosis H37Ra ATCC 25177 at dormant stage; format: toxicity, cell-based; conditions: read-out: Selectivity Index; how it was run: as §2
[7] = Selectivity index, ratio of GI50 for human A549 cells to MIC for Mycobacterium tuberculosis H37Ra ATCC 25177 at dormant stage; format: toxicity, cell-based; conditions: read-out: Selectivity Index; how it was run: as §2
[8] = Selectivity index, ratio of GI50 for human THP1 cells to MIC for Mycobacterium tuberculosis H37Ra ATCC 25177 at dormant stage; format: toxicity, cell-based, THP-1; conditions: read-out: Selectivity Index; how it was run: as §2
[9] = test system: Mycobacterium tuberculosis; assay: Growth inhibition of Mycobacterium tuberculosis H37Ra ATCC 25177 at dormant stage measured after 12 days by XTT dye based two fold dilution method; format: functional; conditions: H37Ra ATCC 25177, 288 h; how it was run: as §1
[10] = Selectivity index, ratio of GI50 for HUVEC to MIC for Mycobacterium tuberculosis H37Ra ATCC 25177 at dormant stage
[11] = test system: Mycobacterium tuberculosis; assay: Growth inhibition of Mycobacterium bovis BCG ATCC 35743 at dormant stage measured after 12 days by nitrate reductase dye based two fold dilution method; format: functional; conditions: BCG str. ATCC 35743, 288 h; how it was run: as §3
[12] = Cytotoxicity against human PANC1 cells measured after 48 hrs by MTT assay; format: toxicity, cell-based, PANC-1
[13] = Cytotoxicity against human A549 cells measured after 48 hrs by MTT assay; format: toxicity, cell-based
[14] = Cytotoxicity against human THP1 cells measured after 48 hrs by MTT assay; format: toxicity, cell-based, THP-1
How it was run: (§4)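 MTT assay with 48 h compound exposure. THP-1 macrophages made by 24 h PMA treatment. Each concentration tested in triplicate in one experiment. % cytotoxicity = (control−test)/(control−blank)×100, with control = cells + DMSO and blank = medium without cells. IC50 from % survival versus concentration plots.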

[15] = Cytotoxicity against […]-differentiated human THP1 cells measured after 48 hrs by MTT assay; format: toxicity, cell-based, THP-1; how it was run: as §4
[16] = Cytotoxicity against human HeLa cells measured after 48 hrs by MTT assay; format: toxicity, cell-based
[17] = Cytotoxicity against primary HUVEC measured after 48 hrs by MTT assay; format: toxicity, cell-based; conditions: human

| Structure (SMILES) | IC50 [1] [µg/mL] | IC90 [1] [µg/mL] | Selectivity Index [2] | IC90 [3] [µg/mL] | selectivity ratio [4] | selectivity ratio [5] | selectivity ratio [6] | selectivity ratio [7] | selectivity ratio [8] | IC50 [9] [µg/mL] | IC90 [9] [µg/mL] | Selectivity Index [10] | IC50 [11] [µg/mL] | IC90 [11] [µg/mL] | GI50 at 48 h [12] [µg/mL] | GI50 at 48 h [13] [µg/mL] | GI50 at 48 h [14] [µg/mL] | GI50 at 48 h [15] [µg/mL] | GI50 at 48 h [16] [µg/mL] | GI50 at 48 h [17] [µg/mL] |
| --- | --- | --- | --- | --- | --- | --- | --- | --- | --- | --- | --- | --- | --- | --- | --- | --- | --- | --- | --- | --- |
| CO[C@H]1/C=C/O[C@@]2(C)Oc3c(C)c(O)c4c(O)c(c(/C=N/N5CCN(C)CC5)c(O)c4c3C2=O)NC(=O)/C(C)=C\C=C\[C@H](C)[C@H](O)[C@@H](C)[C@@H](O)[C@@H](C)[C@H](OC(C)=O)[C@@H]1C [RIFAMPIN] | 0.0021 (≈ 0.00255 µM) | 0.028 (≈ 0.034 µM) | 2500 | 0.0151 (≈ 0.0183 µM) | 2500 | 2500 | 2500 | 2500 | 2500 | 0.0019 (≈ 0.00231 µM) | 0.02 (≈ 0.0243 µM) | 2500 | 0.0043 (≈ 0.00523 µM) | 0.0173 (≈ 0.021 µM) | – | – | – | – | – | – |
| CC(=O)O[C@H]1C(=O)[C@@]2(C)[C@H]([C@H](OC(=O)c3ccccc3)[C@]3(O)C[C@H](OC(=O)[C@H](O)[C@@H](NC(=O)c4ccccc4)c4ccccc4)C(C)=C1C3(C)C)[C@]1(OC(C)=O)CO[C@@H]1C[C@@H]2O [PACLITAXEL] | – | – | – | – | – | – | – | – | – | – | – | – | – | – | 5.8 (≈ 6.79 µM) | 0.04 (≈ 0.0468 µM) | 5.7 (≈ 6.68 µM) | > 100 | 0.08 (≈ 0.0937 µM) | > 10 |
